Measured values published in ChEMBL document CHEMBL4431325, “Design and Synthesis of Orally Bioavailable 4-Methyl Heteroaryldihydropyrimidine Based Hepatitis B Virus (HBV) Capsid Inhibitors” (J Med Chem, 2016).

Tests used:
[1] = Intrinsic clearance in mouse liver microsomes at 1 uM preincubated for 10 mins followed by NADPH addition measured up to 30 mins by LC-MS/MS analysis; assay type: ADME, Microsome; conditions: read-out: CLH
[2] = Cmax in CD-1 mouse plasma at 5 mg/kg, iv administered as single dose by LC-MS/MS analysis; assay type: ADME, organism-based; parameters: dose 5 mg/kg, route intravenous
in vivo = conditions: CD-1, mouse, other tissue, po, 50 mg/kg
[3] = Half life in CD-1 mouse plasma at 50 mg/kg, po administered as single dose by LC-MS/MS analysis; assay type: ADME, organism-based
[4] = Volume of distribution at steady state in CD-1 mouse plasma at 5 mg/kg, iv administered as single dose by LC-MS/MS analysis; assay type: ADME, organism-based; conditions: read-out: Vdss
[5] = Intrinsic clearance in human liver microsomes at 1 uM preincubated for 10 mins followed by NADPH addition measured up to 30 mins by LC-MS/MS analysis; assay type: ADME, Microsome; conditions: read-out: CLH
[6] = Drug uptake in CD-1 mouse heart at 5 mg/kg, iv or 50 mg/kg, po administered as single dose by LC-MS/MS analysis; assay type: ADME, organism-based; conditions: in vivo
[7] = Half life in CD-1 mouse plasma at 5 mg/kg, iv administered as single dose by LC-MS/MS analysis; assay type: ADME, organism-based
[8] = Oral bioavailability in CD-1 mouse plasma at 50 mg/kg administered as single dose by LC-MS/MS analysis; assay type: ADME, organism-based
[9] = AUC (0 to t) in CD-1 mouse liver at 50 mg/kg, po administered as single dose by LC-MS/MS analysis; assay type: ADME, organism-based; conditions: in vivo
[10] = AUC (0 to t) in CD-1 mouse plasma at 50 mg/kg, po administered as single dose by LC-MS/MS analysis; assay type: ADME, organism-based; conditions: in vivo
[11] = Drug uptake in CD-1 mouse lung at 5 mg/kg, iv or 50 mg/kg, po administered as single dose by LC-MS/MS analysis; assay type: ADME, organism-based; conditions: in vivo
[12] = Clearance in CD-1 mouse plasma at 5 mg/kg, iv administered as single dose by LC-MS/MS analysis; assay type: ADME, organism-based
[13] = Drug uptake in CD-1 mouse brain at 5 mg/kg, iv or 50 mg/kg, po administered as single dose by LC-MS/MS analysis; assay type: ADME, organism-based; conditions: in vivo
[14] = AUC (0 to t) in CD-1 mouse plasma at 5 mg/kg, iv administered as single dose by LC-MS/MS analysis; assay type: ADME, organism-based; conditions: in vivo
[15] = Cmax in CD-1 mouse plasma at 50 mg/kg, po administered as single dose by LC-MS/MS analysis; assay type: ADME, organism-based; parameters: dose 50 mg/kg, route oral
[16] = Cmax in CD-1 mouse liver at 50 mg/kg, po administered as single dose by LC-MS/MS analysis; assay type: ADME, organism-based; parameters: dose 50 mg/kg, route oral
[17] = Oral bioavailability in CD-1 mouse plasma administered as single dose by LC-MS/MS analysis; assay type: ADME, organism-based
Outline: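 CD-1 mice (18-25 g) were used, with three mice per time point. The i.v. dose (5 mg/kg) was given in 6% Solutol/ethanol (1:1) plus 94% saline, and the oral dose (50 mg/kg) in 1% RC591. Blood was sampled at nine (i.v.) or eight (p.o.) time points into heparin. Plasma was analysed by LC-MS/MS, and parameters including F were derived noncompartmentally.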

[18] = Drug metabolism in human liver microsomes assessed as aromatization of dihydropyrimidine core at 1 uM preincubated for 10 mins followed by NADPH addition measured up to 30 mins by LC-MS/MS analysis; assay type: ADME, Microsome; conditions: 0.5 h
[19] = Drug metabolism in mouse liver microsomes assessed as aromatization of dihydropyrimidine core at 1 uM preincubated for 10 mins followed by NADPH addition measured up to 30 mins by LC-MS/MS analysis; assay type: ADME, Microsome; conditions: 0.5 h
[20] = Stability in CD-1 mouse liver by LC-MS/MS analysis; assay type: ADME, tissue-based

| Compound | CLint scaled at 1 µM [1] [mL/min/kg] | further results |
| --- | --- | --- |
| COC(=O)C1=C(COC2CCOC2)NC(c2nccs2)=NC1(C)c1ccc(F)cc1 (stereo unspecified) | 79 | – |
| COC(=O)C1=C(CN2CC(F)(F)C[C@H]2C(=O)O)NC(c2nccs2)=N[C@@]1(C)c1ccc(F)cc1 | 84 | Cmax [2]: 12400 ng/mL; Kp (in vivo): 20; half-life [3]: 48 min; Vd [4]: 0.22 L/kg; CLint scaled at 1 µM [5]: 12 mL/min/kg; Drug uptake [6]: Not Active; half-life [7]: 10.8 min; bioavailability [8]: 36%; AUCt [9]: 107000 µg/L/h; AUCt [10]: 5420 µg/L/h; Drug uptake [11]: Not Active; clearance [12]: 55.3 mL/min/kg; Drug uptake [13]: Not Active; AUCt [14]: 1500 µg/L/h; Cmax [15]: 2470 ng/mL; Cmax [16]: 41200 ng/mL |
| COC(=O)C1=C(CN2CCC(F)(F)C2)NC(c2nccs2)=NC1(C)c1ccc(F)cc1 (stereo unspecified) | 89 | – |
| COC(=O)C1=C(CN2CCC[C@@H]2C(=O)O)NC(c2nccs2)=N[C@@]1(C)c1ccc(F)cc1 | 60 | – |
| COC(=O)C1=C(CN2CCCS2(=O)=O)NC(c2nccs2)=NC1(C)c1ccc(F)cc1 (stereo unspecified) | 79 | – |
| COC(=O)C1=C(CN2CC(OC)C2)NC(c2nccs2)=NC1(C)c1ccc(F)cc1 (stereo unspecified) | 88 | – |
| COC(=O)C1=C(CN2CCC(C(F)(F)F)C2)NC(c2nccs2)=NC1(C)c1ccc(F)cc1 (stereo unspecified) | 88 | – |
| COC(=O)C1=C(CN2CCS(=O)(=O)CC2)NC(c2nccs2)=NC1(C)c1ccc(F)cc1 (stereo unspecified) | 66 | – |
| COC(=O)C1=C(CN2CC(F)(F)C[C@H]2C(=O)OC)NC(c2nccs2)=N[C@@]1(C)c1ccc(F)cc1 | 90 | CLint scaled at 1 µM [5]: 23 mL/min/kg |
| COC(=O)C1=C(CN2CCOCC2)NC(c2nccs2)=N[C@@]1(C)c1ccc(F)cc1 | 81 | bioavailability [17]: 1.5% |
| COC(=O)C1=C(CN2CCC(O)CC2)NC(c2nccs2)=NC1(C)c1ccc(F)cc1 (stereo unspecified) | 81 | – |
| CC1(c2ccc(F)cc2)N=C(c2nccs2)NC(CN2CCOCC2)=C1C(=O)O (stereo unspecified) | 6 | – |
| COC(=O)C1=C(CN2CCNC(=O)C2)NC(c2nccs2)=NC1(C)c1ccc(F)cc1 (stereo unspecified) | 81 | – |
| COC(=O)C1=C(CN2CCC(O)C2)NC(c2nccs2)=NC1(C)c1ccc(F)cc1 (stereo unspecified) | 83 | – |
| COC(=O)C1=C(Cn2ccnc2)NC(c2nccs2)=NC1(C)c1ccc(F)cc1 (stereo unspecified) | 69 | – |
| CC1(c2ccc(F)cc2)N=C(c2nccs2)NC(CN2CCOCC2)=C1c1ncco1 (stereo unspecified) | 89 | – |
| CC1(c2ccc(F)cc2)N=C(c2nccs2)NC(CN2CCOCC2)=C1C(N)=O (stereo unspecified) | 59 | – |
| COC(=O)C1=C(CN2CCNCC2)NC(c2nccs2)=NC1(C)c1ccc(F)cc1 (stereo unspecified) | 39 | – |
| COC(=O)C1=C(COCC(F)(F)F)NC(c2nccs2)=NC1(C)c1ccc(F)cc1 (stereo unspecified) | 81 | – |
| COC(=O)C1=C(CN2CCCCC2)NC(c2nccs2)=NC1(C)c1ccc(F)cc1 (stereo unspecified) | 88 | – |

| Compound | CLint scaled at 1 µM [1] [mL/min/kg] | further results |
| --- | --- | --- |
| COC(=O)C1=C(C)NC(c2nccs2)=NC1(C)c1ccc(F)c(F)c1 (stereo unspecified) | 83 | – |
| CC1(c2ccc(F)cc2)N=C(c2nccs2)NC(CN2CCOCC2)=C1C#N (stereo unspecified) | 79 | – |
| COC(=O)C1=C(CN2CCOCC2(C)C)NC(c2nccs2)=NC1(C)c1ccc(F)cc1 (stereo unspecified) | 88 | – |
| COC(=O)C1=C(C)NC(c2nccs2)=NC1(C)c1ccc(Cl)cc1 (stereo unspecified) | 85 | – |
| CC(C)OC(=O)C1=C(CN2CCOCC2)NC(c2nccs2)=NC1(C)c1ccc(F)cc1 (stereo unspecified) | 88 | – |
| COC(=O)C1=C(COC(C(=O)O)C(F)(F)F)NC(c2nccs2)=NC1(C)c1ccc(F)cc1 (stereo unspecified) | 24 | – |
| COC(=O)C1=C(CN2CCOCC2)NC(c2nccs2)=N[C@@]1(C)c1ccc(F)c(F)c1 | 89 | – |
| COC(=O)C1=C(CN2CCC(F)(F)CC2)NC(c2nccs2)=NC1(C)c1ccc(F)cc1 (stereo unspecified) | 88 | – |
| COC(=O)C1=C(C)NC(c2nccs2)=NC1(C)c1ccc(C#N)cc1 (stereo unspecified) | 75 | – |
| COC(=O)C1=C(CN2CCOCC2=O)NC(c2nccs2)=NC1(C)c1ccc(F)cc1 (stereo unspecified) | 80 | – |
| COC(=O)C1=C(CN2CCCC(F)(F)C2)NC(c2nccs2)=NC1(C)c1ccc(F)cc1 (stereo unspecified) | 89 | – |
| COC(=O)C1=C(C)NC(c2nccs2)=NC1(C)c1ccc(S(C)(=O)=O)cc1 (stereo unspecified) | 57 | – |
| CNC(=O)C1=C(CN2CCOCC2)NC(c2nccs2)=NC1(C)c1ccc(F)cc1 (stereo unspecified) | 77 | – |
| COC(=O)C1=C(C)NC(c2ncc(F)cc2F)=N[C@H]1c1ccc(F)cc1Cl | – | Drug metabolism [18]: Metabolite_Detected; Drug metabolism [19]: Metabolite_Detected; Stability [20]: Unstable |
| COC(=O)C1=C(CN2CCOC[C@H]2C(=O)O)NC(c2nccs2)=N[C@@]1(C)c1ccc(F)cc1 | 80 | CLint scaled at 1 µM [5]: 4.1 mL/min/kg |
| COC(=O)C1=C(CN2CCOC[C@@H]2C(=O)O)NC(c2nccs2)=N[C@@]1(C)c1ccc(F)cc1 | 61 | – |
| COC(=O)C1=C(CN(C)C2(C(=O)O)CC2)NC(c2nccs2)=NC1(C)c1ccc(F)cc1 (stereo unspecified) | 42 | – |
| COC(=O)C1=C(CN2CCC[C@H]2C(=O)O)NC(c2nccs2)=N[C@@]1(C)c1ccc(F)cc1 | 14 | CLint scaled at 1 µM [5]: 2.3 mL/min/kg |
| COC(=O)C1=C(CN2CC3CC2CO3)NC(c2nccs2)=NC1(C)c1ccc(F)cc1 (stereo unspecified) | 84 | – |
